# Screening data as filed in PubChem.
# FXIIa inh = inhibitors of human coagulation factor XIIa; P00748; purified FXIIa, Boc-QGR-AMC fluorogenic substrate, 2 h; inhibition, % at 5 µM; 220,000 tested, 0.3% active; AID 800; in the data active means inhibition above about 40%;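 further: 0% = enzyme with no compound and 100% = blank without enzyme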
# Target sequence (P00748 20-372 limits assumed): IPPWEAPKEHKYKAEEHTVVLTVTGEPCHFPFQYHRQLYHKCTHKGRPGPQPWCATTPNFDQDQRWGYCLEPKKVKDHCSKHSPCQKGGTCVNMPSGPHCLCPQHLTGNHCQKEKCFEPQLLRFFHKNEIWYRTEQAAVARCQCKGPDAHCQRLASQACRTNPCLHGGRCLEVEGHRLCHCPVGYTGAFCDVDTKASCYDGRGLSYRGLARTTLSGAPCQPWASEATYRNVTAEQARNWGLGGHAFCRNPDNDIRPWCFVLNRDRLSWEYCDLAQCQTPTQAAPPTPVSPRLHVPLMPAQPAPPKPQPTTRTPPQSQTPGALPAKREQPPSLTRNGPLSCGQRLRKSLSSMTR
# Target sequence (P00748 373-615 limits assumed): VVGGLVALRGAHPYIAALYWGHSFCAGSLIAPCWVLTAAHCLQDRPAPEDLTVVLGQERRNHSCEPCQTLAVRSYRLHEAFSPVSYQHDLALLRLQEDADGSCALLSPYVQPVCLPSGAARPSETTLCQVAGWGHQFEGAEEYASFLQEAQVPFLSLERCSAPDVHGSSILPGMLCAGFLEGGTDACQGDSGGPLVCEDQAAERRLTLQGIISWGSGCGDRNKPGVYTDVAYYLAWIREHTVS
# FXIa inh = factor XIa (human) inhibition; inhibition, % at 5 µM; purified FXIa, Boc-Glu-Ala-Arg-AMC fluorogenic substrate; 220,000 tested, 0.14% active; P03951; AID 798;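 active means inhibition of at least 40%; inactive means inhibition below 40%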;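 further: fluorescence of freed AMC excited at 355 nm; 0% = enzyme without compound and 100% = no enzyme blank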
# KLK5 inh = inhibitors of human kallikrein 5; 210,000 tested, 0.59% active; recombinant hK5, fluorogenic AMC substrate cleavage; inhibition, % at 5 µM;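 active means inhibition of 40% or more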;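 further: 0% = enzyme controls without compound and 100% = no-enzyme blanks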
# thrombin 1536 = blocks human thrombin protease activity; P00734; alpha-thrombin, Boc-VPR-AMC fluorogenic substrate cleavage; inhibition, % at 5 µM; 220,000 tested, 0.26% active; AID 1046;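 active means inhibition at or above 40%; inactive means inhibition below 40%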;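 further: 0% = enzyme with no compound and 100% = wells without enzyme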
#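 signal = AMC fluorescence, 355/460 nm | material = human alpha-thrombin enzyme | control set = enzyme without compound as high, wells lacking enzyme as low | times = reaction at room temperature | read-out basis = percent inhibition scaled between no-compound controls and no-enzyme blanks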
# * = called active by the depositor; / = no result shown. Rows were chosen to be rich in hits. Some 1% of all compounds tested hit in one or more screens of this group.
SMILES,FXIIa inh,FXIa inh,KLK5 inh,thrombin 1536
O=C(NC(=S)Nn1cnnc1)c1ccccc1Cl,28,34,48*,45*
CCOc1ccc(/C=C2/SC(=S)N(n3c(C)ccc3C)C2=O)cc1,4,1,25,-3
COC(=O)c1[nH]c2cccc(OC)c2c1NC(=O)CN1CCN(c2cccc(OC)c2)C(C)C1 (stereo not given),-1,-4,125*,3
O=C1/C(=C/c2ccncc2)SC(=S)N1Nc1ccccc1,4,1,-1,-2
CSc1nc(-c2ccc(Cl)cc2)nn1S(=O)(=O)c1ccccc1,20,12,-9,0
O=C(c1cccs1)n1nc(-c2cccnc2)nc1NCc1ccco1,12,17,-6,83*
CCOC(=O)C1(Cc2cccc(F)c2)CCN(CCCn2cccn2)CC1,12,2,2,1
O=C(CCCn1c(=S)[nH]c2cc3c(cc2c1=O)OCO3)N1CCN(c2ccccc2)CC1,20,15,130*,26
Cc1ccc(Cl)cc1N1CCN(C(=O)CN2C(=O)c3cccc4cccc2c34)CC1,7,4,62*,24
CN(CCc1ccccn1)C(=O)CCC1CCCN(C(=O)c2ccc3c(c2)OCCO3)C1 (stereo not given),5,0,/,-3
COC(=O)c1ccccc1NC(=O)N1CCN(S(=O)(=O)c2ccc(Cl)cc2)CC1,7,-8,102*,20
Cc1cccc2cc(C(c3nnnn3CC3CCCO3)N3CCc4ccccc4C3)c(=O)[nH]c12 (stereo not given),23,6,43*,15
COC(=O)CCCC(=O)N1CCCC(C(=O)c2ccc(OC)cc2C)C1 (stereo not given),4,-2,-2,-12
CCC(=O)n1nc(-c2cccnc2)nc1NCc1cccs1,11,2,2,100*
CN(C)CCNC(=O)Cn1nc(C(F)F)cc1C1CC1,10,3,-14,-3
CSc1c(CC(=O)NCCO)n(C)c2ccccc12,18,3,51*,13
CC(C)c1ccc(N(CC(=O)N/N=C/c2ccc(OC3CSC3)cc2)S(=O)(=O)c2ccccc2)cc1,-4,-11,22,59*
C=C(C)C(=O)Nc1cccc(C2=NOC3(C2)C[C@H](C(N)=O)N(C(=O)CC#N)C3)c1 (stereo not given in full),0,-3,-2,-8
CC(O)C(=O)N/N=C/c1cccc2ccccc12 (stereo not given),13,6,41*,48*
COc1ccc(-c2nnc(NC(=O)Cc3ccccc3)s2)c(OC)c1,6,-12,52*,0
COc1ccc(C(=O)/C=C/NCc2ccc(F)cc2)cc1OC,31,17,62*,5
COc1nc(NCCN2CCOCC2)nc(Nc2ccccc2)n1,22,4,69*,13
Clc1ccccc1Cn1nnc2c(NCCN3CCOCC3)ncnc21,11,47*,23,26
Cc1cc(Br)c2[nH]c3c(c2c1)CCCC3=O,54*,31,0,3
O=C(c1ccc(S(=O)(=O)N2CCCCC2)cc1)c1nnc(-c2ccc(Cl)cc2)o1,2,34,46*,15
SMILES,FXIIa inh,FXIa inh,KLK5 inh,thrombin 1536
COc1ccc(S(=O)(=O)N2CCOCC2)cc1NC(=O)COC(=O)c1ccc(C)s1,0,-6,-14,73*
CCCc1nc2n[nH]c(N)c2c2c1CCC2,55*,35,-4,3
COc1ccc(NC(=O)C(Cl)=C(Cl)Cl)cn1,26,32,103*,-3
CCc1nnc(NC(=O)CCC(=O)N2CCN(CCOc3ccc(C)cc3)CC2)s1,42*,15,22,13
O=C(C[n+]1ccc(-c2nnc3n2CCC3)cc1)c1ccc(Cl)cc1,9,5,-24,-1
N/C(=N/S(=O)(=O)c1ccccc1)c1cccc([N+](=O)[O-])c1,5,0,/,-4
COc1ccc(OC)c(S(=O)(=O)Nc2c(C)cccc2C)c1,1,-4,-18,-3
Cc1cc(NC(=O)/C=C/c2ccc(Cl)cc2)no1,13,13,11,5
Cc1nc(NC(=O)c2ccc([N+](=O)[O-])cc2Cl)sc1C(=O)N(C)C,7,5,-13,-6
CN1CCN(S(=O)(=O)c2ccc(Br)s2)CC1,48*,3,33,18
Cc1ccccc1NC(=O)Cc1nnc(N)s1,5,5,8,1
CC(C)Sc1nc(SCC(=O)O)c2c3c(sc2n1)COC(C)(C)C3,7,1,-3,-4
COc1ccc(CN2CCN(CCc3ccccc3)C(CCO)C2)c(O)c1 (stereo not given),-1,-5,-1,-1
CCn1c(SCC(=O)N2CCCCC2)nc(O)cc1=O,44*,-19,7,-5
COC(=O)c1cn(NC(=O)/C=C/c2cc(OC)ccc2OC)c(=O)c2ccccc12,-15,0,-27,-8
